PfM18AAP inh: blocks P. falciparum M18 aspartyl aminopeptidase; recombinant PfM18AAP, H-Glu-NHMec fluorogenic cleavage; inhibition, % at 7.35 µM; 290,000 tested, 1.2% active; AID 1822;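 active means inhibition above the campaign mean inhibition over all tested compounds plus 3 SD, cut at about 28% in these data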;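 further: 0% = plate median of test compound wells and 100% = 2 mM ZnCl2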
APOBEC3A inh: human APOBEC3A DNA deaminase inhibition. P31941. recombinant A3A, FAM/TAMRA ssDNA deamination fluorescence. inhibition, % at 20 µM. 330,000 tested, 0.41% active. AID 493011;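 active means at least 40% inhibition at 20 µM here, with at most 30% in a related deaminase screen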;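 further: plate controls were A3A with DMSO for no effect and wells lacking A3A enzyme for full effect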
Target sequence (P31941 whole entry, looked up): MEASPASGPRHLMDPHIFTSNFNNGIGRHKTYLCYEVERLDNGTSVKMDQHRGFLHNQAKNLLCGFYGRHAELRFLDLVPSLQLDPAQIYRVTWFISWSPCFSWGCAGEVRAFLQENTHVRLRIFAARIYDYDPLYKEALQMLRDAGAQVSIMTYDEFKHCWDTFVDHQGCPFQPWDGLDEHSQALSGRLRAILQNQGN
A3G deaminase: blocks human APOBEC3G single-stranded DNA deamination | Q9HC16 | recombinant A3G, ssDNA deamination FAM/TAMRA fluorescence | inhibition, % at 20 µM | 330,000 tested, 0.28% active | AID 493012;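 active means inhibition of at least 40% at 20 µM, with no more than 30% in the related APOBEC3A deaminase screen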;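 further: plate controls were DMSO wells with A3G for no effect and wells lacking A3G enzyme for full effect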
Target sequence (Q9HC16 whole entry, looked up): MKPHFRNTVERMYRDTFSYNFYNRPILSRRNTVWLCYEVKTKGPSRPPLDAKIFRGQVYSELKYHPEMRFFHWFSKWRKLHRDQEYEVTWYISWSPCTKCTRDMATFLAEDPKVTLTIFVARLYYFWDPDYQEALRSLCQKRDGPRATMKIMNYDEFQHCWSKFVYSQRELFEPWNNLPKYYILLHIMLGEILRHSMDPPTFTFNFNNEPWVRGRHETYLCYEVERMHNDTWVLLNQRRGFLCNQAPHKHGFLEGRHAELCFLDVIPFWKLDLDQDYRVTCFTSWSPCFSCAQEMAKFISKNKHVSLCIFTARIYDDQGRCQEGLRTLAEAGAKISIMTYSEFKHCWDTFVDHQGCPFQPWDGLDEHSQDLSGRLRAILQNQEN
PfGluPho inh: PfG6PD (Plasmodium falciparum) enzyme inhibition | PfGluPho enzyme, NADPH resazurin-diaphorase fluorescence | 350,000 tested, 0.78% active | inhibition, % at 20 µM;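 active means inhibition reaching at least a set limit at 20 µM in the primary screen, cut at about 59% in these data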;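 further: 0% = DMSO wells with substrate and 100% = DMSO wells lacking glucose-6-phosphate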
HKDC1 inh: blocks human hexokinase HKDC1 activity; inhibition, % at 20 µM; recombinant HKDC1, G6PDH/diaphorase resazurin coupled fluorescence; 340,000 tested, 0.16% active; AID 493160;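 active means inhibition above about 35% when tested at 20 µM, limit read from the data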;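 further: plate controls were DMSO wells with enzyme for no effect and DMSO wells lacking enzyme for full effect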
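Test system: Recombinant HKDC1 (HK5) hexokinase enzyme, produced in-house | Input: HKDC1 at 5 µg/mL | Buffer or medium: Tris pH 8.0 buffer with MgCl2, Tween-20, BSA, BME | Schedule: 90 min reaction incubation at room temperature, dark | Technique: Resazurin-to-resorufin fluorescence via G6PDH and diaphorase coupling, 525/613 nm | Controls: DMSO wells with and without enzyme mix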
SUMO HTRF inh: SUMOylation inhibition | inhibition, % at 35 µM | AID 2006 | 290,000 tested, 0.36% active | P63279 | HTRF SUMOylation assay, SAE1/SAE2 + UBC9, in vitro; in the data active means inhibition above about 50%, passing the limit was not always enough
* hit, by the source's call; · = not tested or not shown. The list is not random: actives were taken first. Their share in the collection is about 2.4%.

SMILES	PfM18AAP inh	APOBEC3A inh	A3G deaminase	PfGluPho inh	HKDC1 inh	SUMO HTRF inh
O=C(NC1CCCCC1)N1CCCc2ccccc21	-10.7	-3.7	-4.9	-17.7	-12.1	-6.6
N#C/C(=C\c1ccc(Sc2nc3ccccc3[nH]2)o1)c1ccccc1	-4.4	2.3	-10.6	25.8	-0.1	-5.5
O=C1C=CC(=O)C(CNc2ccc(C(=O)OCc3ccccc3)cc2)=C1	·	·	·	74.6*	46.7*	·
O=C(COc1ccc(Cl)cc1)Nc1nnc(S(=O)(=O)N2CCCCCC2)s1	0.5	2.2	8.3	-18.3	-3.7	18.2
CC1(C)Cc2nc3sc(C(=O)NCCO)c(N)c3cc2CO1	30.7*	2.7	-4.2	1.9	4.2	-1.9
COc1ccc(/C=N/n2c(COc3ccccc3)n[nH]c2=S)cc1OC	30.4*	-5.0	29.0	27.3	-4.6	2.2
CCNc1nc(NCC)nc(N(n2cnnc2)S(=O)(=O)c2ccc(C)cc2)n1	6.0	-1.5	-1.2	2.4	-8.0	-25.4
S=c1[nH]nc(-c2ccccc2Br)n1Cc1ccccc1	31.1*	-9.8	24.0	14.6	3.1	-8.3
CCOC(=O)c1c(-c2ccccc2)cn2ccccc12	-1.3	1.9	1.5	16.5	-0.2	22.8
O=C1c2c([N+](=O)[O-])cc([N+](=O)[O-])cc2S(=O)N1Cc1ccccc1 (stereo not given)	52.3*	1.9	38.0	62.5*	3.6	7.0
Cn1c(C(=O)NCC2CCCO2)cc2c(=O)n3ccccc3nc21 (stereo not given)	5.2	-0.5	-0.6	19.0	6.9	52.9*
COc1ccc(CCN2CC(C(=O)NCc3cn(C)nc3C)CCC2=O)cc1 (stereo not given)	·	·	·	-2.9	·	·
CN(C)c1ccc(C(=O)OCc2ccccc2)cc1	-8.1	-1.8	-3.8	0.0	3.5	23.0
COc1ccccc1N/N=C/c1ccc2c(c1)OCO2	30.9*	0.0	-12.3	15.0	-9.0	-6.4
Cc1ccc(N2NC(=O)/C(=C/c3ccc(-c4ccc(Cl)c(C(=O)O)c4)o3)C2=O)cc1	-8.1	15.0	14.5	-12.2	-0.8	13.2
CC1=Nc2cccc3cccc(c23)N1C	12.1	-4.2	1.1	15.6	1.4	78.6*
COc1ccc(C(=O)NCC2(c3ccccc3)CCOCC2)cc1[N+](=O)[O-]	-4.2	-0.8	-3.6	-6.6	5.2	-3.6
CCOc1cc(N2CCOCC2)c(OCC)cc1NC(=O)CSc1n[nH]c(N)n1	2.7	4.2	-0.1	34.6	6.5	14.4
O=C1[C@@H]2Cc3c([nH]c4ccccc34)C(c3cccc(Br)c3)N2C(=O)CN1C1CCN(Cc2ccccc2)CC1 (stereo not given in full)	-1.8	-2.7	-9.3	13.9	1.6	-13.7
Cc1cc(C)cc(N(C(=O)c2ccco2)C(C(=O)NC2CCCC2)c2ccncc2)c1 (stereo not given)	0.5	-3.4	-8.8	1.8	-4.0	-11.0
CCCCCCC/C=N/Nc1nnc(Cc2ccccc2)c(=O)[nH]1	28.1*	2.3	-1.7	-2.6	-0.3	24.8
O=C1CC(c2ccccc2)Oc2cc(O)cc(O)c21 (stereo not given)	·	2.0	1.8	-10.8	-1.6	14.8
O=C1C(Cc2ccccc2)SC(=Nc2ccccc2)N1c1ccccc1 (stereo not given)	0.3	-1.1	-5.9	6.8	7.6	-12.8
COc1cc(/C=N/Nc2ccc([N+](=O)[O-])cc2S(=O)(=O)N2CCOCC2)cc(OC)c1OC	-1.9	-1.8	-5.0	0.6	-6.4	5.0
COc1ccccc1-c1c(C#N)c(N)nc2c1CCc1ccccc1-2	1.1	-0.1	-8.3	32.4	24.7	98.1*
SMILES	PfM18AAP inh	APOBEC3A inh	A3G deaminase	PfGluPho inh	HKDC1 inh	SUMO HTRF inh
O=S(=O)(Nc1ccc(NS(=O)(=O)c2ccccc2)c(Cl)c1)c1ccccc1	·	·	·	-25.9	4.7	·
CCOc1ccc(/C=C2\SC(=S)N(N3C(=O)C4CC4C3=O)C2=O)cc1 (stereo not given)	31.4*	2.6	1.5	-4.4	-12.4	10.7
COCCCn1c(C(=O)N2CC(C)OC(C)C2)cc2c(=O)n3ccccc3nc21 (stereo not given)	0.2	-1.7	-2.4	-2.3	-6.3	54.3*
COc1ccc(CC(=O)NCC2CCCCC2)cc1OC	-7.5	-5.8	-6.4	-10.7	-3.6	26.8
Cc1onc(-c2ccccc2Cl)c1C(=O)NNC(=O)c1ccc(F)cc1	-4.8	-1.0	-9.3	-29.7	-9.0	14.9
CNc1nc(=S)[nH]c2ccccc12	24.6	-1.3	-3.3	10.4	-2.5	0.0
N#Cc1c(=O)c2nc(NCc3ccccc3)ncc2n2ccccc12	13.2	7.6	7.0	22.2	10.2	50.9*
CCOc1cc(C(=O)NC(=S)Nc2nc(C)cc(C)n2)cc(OCC)c1OCC	3.3	-6.0	-9.2	-1.7	7.7	-24.8
CC(=O)Nc1ccc(-c2nc3ccc(NC(C)=O)cc3o2)cc1	-0.2	-0.6	-2.1	4.0	7.5	50.6*
COc1ccc(NC(=O)CN2CC(C)OC(C)C2)cc1Cl (stereo not given)	8.9	-5.9	-5.9	5.2	-4.7	3.2
COCCNC(=O)c1c[nH]c2ccc(S(=O)(=O)N3CCc4ccccc43)cc2c1=O	3.5	4.0	1.8	1.0	12.2	0.8
CC1CCN(S(=O)(=O)c2cccc(S(=O)(=O)N3CCCC3)c2)CC1	-0.4	-4.2	-9.6	-3.3	-4.7	-8.7
Cc1cnc(C(=O)OCC(=O)NC(=O)c2ccccc2)cn1	·	29.2	-8.3	-16.0	2.0	·
CCOC(=O)c1c(/N=C/c2cc([N+](=O)[O-])ccc2O)sc(C)c1C	25.9	1.8	-4.6	-9.2	-13.6	11.7
COc1ccc(OC)c2[nH]c(=O)c(CCNC(=O)c3ccc(S(=O)(=O)N4CCCCC4)cc3)cc12	-8.1	1.9	-3.2	28.7	20.4	-12.2
CC(=O)c1sc2nc(-c3ccco3)ccc2c1N	18.1	100.1	91.1	43.5	11.0	70.3*
Nc1ccc2c(c1)C/C(=C/c1ccco1)C2=O	20.8	90.9	84.5	52.6	6.5	85.0*
CC(=O)Nc1ccc2nc3ccccc3nc2c1	-8.4	2.5	5.7	-9.0	15.9	92.4*
O=C(Cc1cc(=O)oc2cc(O)ccc12)NCC1CCC(C(=O)O)CC1 (stereo not given)	6.9	-3.0	-3.0	2.1	-1.3	55.4*
CN(C)c1ccc(/C=C2/C(=O)N(c3ccc([N+](=O)[O-])cc3)N=C2N2CCOCC2)cc1	2.1	·	·	·	·	87.2*
Cc1ccc(C(=O)N2CCN(c3ncccn3)CC2)c(C)c1	-15.5	0.9	-3.1	-4.2	-6.7	7.7
Cc1ccc(C(=O)NNS(=O)(=O)c2ccccc2[N+](=O)[O-])cc1	2.4	-2.9	-6.1	2.2	-5.5	-15.8
COCCNC(=O)CCC1CCN(Cc2ccc(-c3ccccc3)cc2)CC1	-2.2	-4.9	-8.1	-5.0	-1.0	79.7*
Nc1ccc2nn(-c3ccccc3)nc2c1	-2.8	6.4	1.7	-18.4	7.7	66.1*
O=C1CC(c2ccccc2)Cc2nc3ncnn3cc21 (stereo not given)	28.3*	-3.4	-8.3	4.5	-5.6	18.4
